Screens (PubChem BioAssay)
V-ATPase pH – regulators of yeast V-ATPase proton pumping, primary screen, pHLuorin cytosolic pH fluorescence; S. cerevisiae; response, % at 10 µM; hit rate 0.37% among 350,000; AID 504577, 2011; in the data active = response mostly above about 7.3%, no sharp cut-off; inactive = mostly below about 5.4%; note: actives read high
HIF act – HIF pathway transcriptional activators, primary screen, cell-based, U2OS HRE-luciferase, luminescence. U2OS HRE-luciferase reporter; normalized: DMSO 0%, desferrioxamine 100%. activation, % at 7.5 µM (by protocol). hit rate 0.32% among 300,000. AID 1910, 2009;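 active = mean activation of at least 10% of the iron chelator positive control signal, with at least half of replicates also reaching 10%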
AI-2 QS mod – Vibrio harveyi AI-2 quorum sensing modulators, primary screen, JMH597 strain, luminescence/OD600 ratio; Vibrio harveyi JMH597 AI-2 luminescence/OD600 ratio, 9 h; hits give low values; strain lacks LuxN and CqsS sensors; 0 = neutral-control median; activity change, % at 7.5 µM; hit rate 0.4% among 300,000; AID 2094, 2009; in the data active = activity change below about -75%, passing the limit was not always enough;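 note: luminescence divided by OD600 gain over 9 h not by final OD600 alone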
T cruzi repl – inhibitors of intracellular T. cruzi growth, primary screen, luminescence, NIH3T3 host cells; T. cruzi beta-gal in NIH3T3, 90 h; hit rate 1.4% among 300,000; inhibition, % (concentration not given with the values);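 active = mean inhibition across valid replicates above about 55%, limit read from the data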;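 note: signal also drops with host cell toxicity which is not excluded here; 0% = plate median of DMSO wells and 100% = zero luminescence signal; higher percent means less beta-gal luminescence so fewer parasites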
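System: NIH/3T3 fibroblasts plus reporter T. cruzi. Medium: DMEM plus 2% FBS. Probe or stimulus: 5000 reporter trypomastigotes per well. Compound: single 50 nL compound addition per well in DMSO. Incubation: co-culture of at least 90 h after 3 h attachment. Detection: GalScreen β-gal luminescence, detergent lysis, 60 min. Evaluation: parasite load inhibition, %.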
NRP1-CendR mod – modulators of CendR peptide binding to NRP-1, primary screen, biochemical, fluorescence polarization, uHTS. AID 602438, 2012. Neuropilin-1 (Homo sapiens), O14786. hit rate 0.85% among 360,000. FAM-RPARPAR peptide binding to NRP-1. inhibition, % at 25 µM;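 active = inhibition or corrected inhibition above about 18%, plus a signal ratio from 0.5 to 1.5, limit read from the data, passing the limit was not always enough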
CR mimetic SO – reduction of superoxide in aged yeast, primary screen, HTS. S. cerevisiae aged cells, superoxide DHE fluorescence; hits give low values. superoxide response (% of plate mean), % at 10 µM. hit rate 0.18% among 330,000;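 active = superoxide response under a set limit, about three screen SD below normal, cut at about 65% in these data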;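 note: yeast aged for seven days with compound at 30 °C before DHE staining; 100% = average MFI of all compound-treated wells on the plate with controls excluded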
An asterisk follows results filed as active; x = no result given. Most compounds without a hit are left out; they make up all but 3% or so of the library.

SMILES | V-ATPase pH | HIF act | AI-2 QS mod | T cruzi repl | NRP1-CendR mod | CR mimetic SO
CSc1nc(NCC(C)O)c2c3c(sc2n1)CN(C)CC3 (centres undefined) | -1 | 1 | 11 | 10 | -16 | 77
CCCCCOc1ccc(C(O)C(CN2CCOCC2)c2ccccc2)cc1 (centres undefined) | 2 | -1 | -47 | -8 | 11 | 85
Cc1cc(-c2ccccc2)nc(N(C)NC(=O)C(C)(C)C)c1S(C)(=O)=O | 0 | 0 | 17 | -6 | 4 | 93
N#Cc1ccc(-c2ccc(OCC(O)CN3CCCCC3)cc2)cc1 (centres undefined) | 0 | -1 | 27 | 62* | 12 | 86
CC(C)(C)c1ccc(OCC(=O)Nc2ccncc2)c(Br)c1 | 1 | 4 | 19 | -8 | 2 | 96
CCN(c1ccccc1)S(=O)(=O)c1cc(C(=O)Nc2ccc(Br)cc2)ccc1F | -1 | 0 | -2 | 57* | 5 | 96
Oc1ccc(/C=N/n2c(COc3ccccc3)n[nH]c2=S)c(O)c1 | -3 | -4 | -2 | -17 | 0 | 121
C=CCc1cc(Cl)ccc1OCCCn1ccnc1 | -2 | -2 | 24 | 57* | 14 | 97
Cc1cc(C(=O)N(C)CC2CCCN(CCc3ccc(F)cc3)C2)c(C)o1 (centres undefined) | -2 | 1 | 10 | 56* | -3 | 94
O=C(Nc1ccnn1C1CCN(CCCC2CCCC2)CC1)c1ccccc1 | -6 | 0 | 20 | 20 | 23 | 90
O=C(NC(=S)Nc1ccc(Oc2ccccc2)cc1)c1ccc(Cl)cc1 | -2 | 0 | 46 | 62* | 12 | 111
CCc1ccc2nc(NC(=O)Cn3cnc4ccccc4c3=O)sc2c1 | -2 | 1 | -16 | 2 | -8 | 111
COc1ccc(/C=N/NC(=O)c2ccccc2O)cc1COc1ccccn1 | 6 | 0 | 28 | -8 | 10 | 99
CC1(C)N=C(c2cccc(F)c2)C(=O)N1 | 20* | -1 | -1 | -20 | -2 | 95
O=[N+]([O-])c1cc(-c2nc3nc4ccccc4nc3n2CCc2ccccc2)cc([N+](=O)[O-])c1 | 1 | 0 | -8 | 56* | 28* | 89
CCN1CCCC1CNC(=O)c1ccc(Sc2ccc(F)cc2)c([N+](=O)[O-])c1 (centres undefined) | -1 | 0 | 3 | 62* | 1 | 120
CNS(=O)(=O)c1cnccc1N1CCN(c2cccc(Cl)c2)CC1 | -5 | 0 | 11 | 15 | 3 | 95
O=C(CN1CCN(c2ccc(Cl)cc2)CC1)Nc1cccc(F)c1 | 0 | 0 | 16 | 6 | 18 | 110
COC(=O)c1cc(OC)c(OC)cc1NCC(=O)Nc1cccc(C(F)(F)F)c1 | 0 | 0 | -6 | -1 | -1 | 92
Cc1nnc(C)c2c(C)n(-c3ccccc3)c(C)c12 | -1 | -7 | 18 | 22 | -20 | x
CSCc1cc(N(C)c2ccccc2)nc(-c2ccccn2)n1 | -2 | -1 | 17 | 60* | -1 | 95
CCN(CC)C(=O)Cn1cc(S(=O)(=O)CC(=O)NCc2ccc(C)cc2)c2ccccc21 | -1 | 0 | 6 | 15 | 22* | 93
O=C(NC(=S)NCc1cccnc1)c1cccc2ccccc12 | 3 | 0 | -11 | 63* | 6 | 96
COc1cc(CNC(C)c2ccccc2)cc(Br)c1OCc1ccccc1 (centres undefined) | -7 | 1 | 14 | 51 | 8 | 107
CCCCCC(=O)N1C[C@@H](O)[C@H](n2cc(-c3ccc(F)cc3)nn2)C[C@@H]1c1ccc(Cl)cc1 | 2 | x | x | x | -5 | x
N#C/C(=C/c1ccc(N2CCCCC2)o1)C(=O)Nc1ccc2ccccc2c1 | 41* | 1 | 5 | 29 | 136 | x
Cc1ccccc1NC(=O)Cc1nc(CN(C)CC(=O)Nc2cccc(F)c2)cs1 | -1 | x | x | x | 6 | 95
Cc1ccc(OCC(=O)N2CCN(c3nnc(-c4ccc(C)cc4)c4ccccc34)CC2)cc1 | -2 | -1 | -21 | 61* | -9 | 89
COc1ccc(/C=N/NC(=O)c2ccccc2O)cc1CSc1ccccn1 | 0 | 197* | 12 | 1 | -8 | 107
